# Shown are actives, neighbours in structure and some others; about 1.6% of the full set was active somewhere.
# Arr AP2 block = inhibitors of beta-arrestin/AP2 binding, primary screen, biochemical, GPCR trafficking, flow cytometry | beta-arrestin 1 C-terminal peptide binding to AP2 beta2-adaptin appendage (human) | FITC-arrestin peptide / GST-AP2 beads; AP2 beta2 appendage carries R879A mutation | inhibition, % at 10 µM | 340,000 compounds, 0.31% hits;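 active = inhibition above a set limit, near 3 SD of compounds lacking own fluorescence, cut at about 54% in these data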;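 note: plate controls were DMSO wells for no effect and 5 µM unlabelled arrestin peptide for full effect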
#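 Material – AP2 appendage R879A on GSH beads · Buffer or medium – PBS with 0.05% Tween 20 and 0.1% BSA · Probe or stimulus – fluorescein-tagged arrestin peptide at 50 nM final · Incubation – compound with beads 12 min RT, then probe 1 h RT · Detection – high-throughput flow cytometry of beads, ex 488, em 535 nm · Evaluation – percent response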
# HDAC3 inhib = HDAC3 deacetylase inhibitors, primary screen, biochemical, fluorescence, cell-free homogeneous; Histone deacetylase 3 (Homo sapiens), O15379; recombinant HDAC3, fluorogenic peptide/trypsin coupled; inhibition, % at 8.3 µM; 320,000 compounds, 0.15% hits; AID 2718, 2010; in the data active = inhibition above about 26%, passing the limit was not always enough; inconclusive = no clear call, values can overlap the other calls
# T cell modulator = modulators of CD8 T cell-vesicle binding, primary screen, mouse 2C CD8+ T cells, flow cytometry; AID 2052, 2009; response (vesicle binding), % at 7 µM; 330,000 compounds, 0.068% hits; 2C CD8+ T cell-vesicle binding; hits give low values;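 active = response, share of CD8 T cells binding vesicles, and their 90th percentile fluorescence all below set limits, cut at about 80% in these data, passing the limit was not always enough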;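 note: values below 100% mean blocked vesicle binding to the CD8+ T cells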
#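 Test system: purified 2C TCR transgenic mouse naive CD8+ T cells. Probe or stimulus: QL9-peptide-loaded Drosophila micro-vesicles bearing Ld, ICAM-1 and B7-1. Incubation: binding step 1.5 h, 37 °C, antibody labelling 20 min, ice. Measured by: flow cytometry of vesicle-bound cells.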
# DSG3 Ab inh = inhibitors of pemphigus antibody binding to DSG3, primary screen, biochemical, bead-based, flow cytometry, scFv-GFP; AID 588358, 2011; binding (percent of control), % at 10 µM; Desmoglein-3 (Homo sapiens), P32926; DSG3-coupled beads, scFv-anti-DSG3-GFP binding; hits give low values; 310,000 compounds, 0.48% hits;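 active = binding more than 3 SD below its plate's average and above zero; inconclusive = below that plate limit but binding exactly zero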;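 note: hits lower antibody fragment binding to DSG3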
# LANA-H2B inh = blockers of LANA interaction with H2A/H2B – biochemical, FP readout, HTS, primary screen; Protein LANA1 (Human herpesvirus 8 type P (isolate GK18)), Q9QR71; cell-free LANA-H2A/H2B peptide, fluorescence polarization; inhibition, % (no concentration beside the values); 320,000 compounds, 0.6% hits; in the data active = inhibition mostly above about 10%, no sharp cut-off; inactive = mostly below about 6.7%
# GASC-1 inh = inhibitors of GASC-1 histone demethylase, primary screen, biochemical, fluorescence, DELFIA europium | Lysine-specific demethylase 4C (Homo sapiens), Q9H3R0 | GST-JMJD2C(1-420) H3K9me3 demethylation | inhibition, % at 2.35 µM | 330,000 compounds, 0.069% hits;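 active = more than half of a compound's replicate wells show inhibition beyond 50%, single wells judged on their own value; inconclusive = some, but no more than half, of replicates pass 50% inhibition; inactive = no replicate passes 50% inhibition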;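 note: signal counts dimethyl H3K9 product captured on neutravidin plate; 0% = median of DMSO wells and 100% = 0.3 times that DMSO median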
# Target sequence (Q9H3R0 1-420 limits assumed): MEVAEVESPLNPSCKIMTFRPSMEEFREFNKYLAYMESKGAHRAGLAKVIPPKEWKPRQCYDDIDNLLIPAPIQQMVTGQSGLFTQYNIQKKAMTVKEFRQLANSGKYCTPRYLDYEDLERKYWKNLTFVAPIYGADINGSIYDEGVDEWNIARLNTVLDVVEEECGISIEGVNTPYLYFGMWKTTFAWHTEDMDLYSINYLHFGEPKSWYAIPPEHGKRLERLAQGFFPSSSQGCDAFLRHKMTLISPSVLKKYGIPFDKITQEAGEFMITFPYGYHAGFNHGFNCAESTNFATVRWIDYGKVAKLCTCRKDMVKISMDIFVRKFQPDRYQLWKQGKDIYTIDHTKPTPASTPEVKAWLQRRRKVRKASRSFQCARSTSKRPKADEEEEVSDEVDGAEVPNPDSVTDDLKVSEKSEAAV
# Starred values were filed as active, the others as inactive; i = inactive; u = inconclusive; x = not tested or not shown.
SMILES,Arr AP2 block,HDAC3 inhib,T cell modulator,DSG3 Ab inh,LANA-H2B inh,GASC-1 inh
COc1ccc(N2CCN(C(CNC(=O)C(=O)NC3CCCC3)c3ccco3)CC2)cc1 (stereo not drawn),-3,1,781,u,4,-6
C=CCn1c(N)c(-c2nc3ccccc3n2C)sc1=S,8,0,325,x,-2,50*
Cc1cnc(C(=O)OCC(=O)Nc2ccccc2[N+](=O)[O-])cn1,-20,-2,284,92,-1,1
CC(C)=CCC/C(C)=C/CC/C(C)=N/O,-4,6,370,x,12*,3
COc1ccc(COC[B-](F)(F)F)cc1,x,x,x,104,x,x
COc1ccc(-c2nc(SCC(=O)NC3CCCCC3)n[nH]2)cc1,6,-3,344,x,76*,-1
COc1ccc(C2=NS(=O)(=O)N(C)C(C(=O)NC3CCCC3)=C2)cc1,23,6,479,104,-3,0
CCOC(=O)N1CCC2(O)CCCCC2C1c1ccc(F)cc1 (stereo not drawn),7,9,233,86*,-3,1
Cc1ccc(-c2nnn(CC(=O)N(c3ccccc3)C(C(=O)NCC3CCCO3)c3cccs3)n2)o1 (stereo not drawn),7,1,239,96,1,17
CNC(=O)c1c(NC(=O)c2ccco2)sc2c1CCC2,21,0,702,111,83*,20
O=C(c1cnn2c(C(F)F)cc(-c3ccccc3)nc12)N1CCc2ccccc2C1,6,3,423,91,-6,1
Cn1c(N)c(C(c2ccccc2)c2c(N)n(C)c(=O)n(C)c2=O)c(=O)n(C)c1=O,-5,-4,193,97,29*,-9
Nc1cc(S(=O)(=O)N2CCCCC2)ccc1Oc1ccccc1,13,6,351,101,-3,15
COC(=O)c1ccc(OC(=O)c2ccccn2)cc1,21,46*,i,x,-1,0
CCOC(=O)Cc1csc(NC(=O)CCCc2ccccc2)n1,-11,-2,0.0*,120,-2,4
Cc1ccc2c(c1)N(CC(=O)Nc1ccccc1F)C(=O)C(C)O2 (stereo not drawn),-8,x,x,115,x,x
O=C(c1cccc(Cl)c1)N1CCN(CCCc2ccccc2)CC1,24,0,i,107,-5,0
CC(NC(=O)CNC(=O)c1cccc(Cl)c1)c1ccccc1 (stereo not drawn),-2,-2,130,100,-3,-20
O=C(Nc1ccc(Nc2ccncc2)cc1)c1ccc(Nc2ccnc3ccc([N+](=O)[O-])cc23)cc1,9,x,x,60*,x,-11
O=C(O)C1(c2ccccc2)CCN(S(=O)(=O)c2ccccc2)CC1,43,3,381,100,1.5*,0
O=C(NCc1ccccn1)c1cn(Cc2ccccc2)nn1,-4,-10,259,96,-3,64*
Cc1ccc(S(=O)(=O)N(C)c2ccc(C(=O)NCC(c3ccco3)N(C)C)cc2)cc1 (stereo not drawn),2,-1,346,96,35*,x
O=C(CNC(=O)c1ccc(Br)o1)NNC(=O)c1ccccc1F,16,x,436,x,3,-10
CC(C)(C)NS(=O)(=O)c1ccc(NC(=O)C(Sc2ccccc2)c2ccccc2)cc1 (stereo not drawn),23,29*,333,100,2,-7
CN(CCOC(=O)c1cccc(F)c1)Cc1ccccc1,19,-4,149,91,11*,-1
SMILES,Arr AP2 block,HDAC3 inhib,T cell modulator,DSG3 Ab inh,LANA-H2B inh,GASC-1 inh
O=C(COc1ccc(F)cc1Br)NCCCN1CCCC1=O,x,0,253,99,4,2
CCN(C(=O)COC(=O)c1ccc([N+](=O)[O-])o1)c1cccc2ccccc12,14,1,342,x,-9,6
COc1cccc(Oc2nccc(N(C)C)c2C#N)c1,1,8,176,106,-1,42
O=C(Oc1oc(-c2ccco2)nc1C=Nc1ccccc1)c1ccoc1,0,90*,748,98,1,3
CSCCC(NC(=O)c1ccccc1)C(=O)N1CC(C)OC(C)C1 (stereo not drawn),25,3,578,x,-2,10
CCOc1ccc(S(=O)(=O)N2CCOCC2)cc1NC(=O)CSCC(=O)Nc1cccc(C)c1,8,1,0.0*,x,-3,1
CC1=CC(C)(C)NC(=S)N1CCO,-5,x,x,106,x,x
COc1ccc(S(=O)(=O)N2C[C@H]3CON(C)[C@H]3C[C@H]2c2ccc(-c3cc4ccccc4o3)cc2)cc1,x,x,x,101,x,x
CC(=O)Nc1ccc(NC(=O)c2nc(-c3ccccc3)oc2C)cc1,-8,1,410,107,1,-11
O=c1cc(-c2ccccc2)nc2c(Cl)cc(Cl)cn12,x,x,x,104,x,x
COc1cc(OC)cc(-c2oc(=O)c3cc(OC)c(OC)cc3c2C(F)(F)F)c1,4,3,60*,103,4,-4
Cc1csc(-c2coc3cc(O)cc(C)c3c2=O)n1,-42,12,275,117,8.1*,-5

# Screening data deposited in PubChem BioAssay by several laboratories.
